Measurements taken from ChEMBL document CHEMBL3808334, “Synthesis and in vitro evaluation of novel triazine analogues as anticancer agents and their interaction studies with bovine serum albumin” (Eur J Med Chem, 2016).

What was measured:
Format in all cases: functional
A549 [1] = experiment: Growth inhibition of human A549/ATCC cells assessed as cell growth at 10^-4 M incubated for 48 hrs by sulforhodamine B assay; conditions: A549, 48 h, read-out: Activity
[2] = Growth inhibition of human HCT15 cells assessed as cell growth at 10^-4 M incubated for 48 hrs by sulforhodamine B assay; conditions: HCT-15, 48 h, read-out: Activity
How it was run: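 Cells seeded at 5,000–40,000/well according to doubling time and preincubated 24 h at 37 °C, 5% CO2. Time-zero plates were TCA-fixed. DMSO concentrate was diluted in medium with 50 µg/ml gentamicin to give five concentrations (10-fold or ½ log steps), then exposed 48 h. Cells were TCA-fixed, stained with 0.4% SRB and read at 515 nm. Percent growth was taken against time-zero and control; GI50, TGI and LC50 derived.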

[3] = Growth inhibition of human SF539 cells assessed as cell growth at 10^-4 M incubated for 48 hrs by sulforhodamine B assay; conditions: SF-539, 48 h, read-out: Activity
[4] = Growth inhibition of human OVCAR5 cells assessed as cell growth at 10^-7 M incubated for 48 hrs by sulforhodamine B assay; conditions: OVCAR-5, 48 h, read-out: Activity
A549 [5] = experiment: Growth inhibition of human A549/ATCC cells incubated for 48 hrs by sulforhodamine B assay; conditions: A549, 48 h
How it was run: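 Five-dose assay: five concentrations from 10-fold or ½-log serial dilutions. Cells are plated at 5,000–40,000 per well according to doubling time, grown 24 h, then exposed 48 h at 37 °C, 5% CO₂. Fixed with cold 50% TCA (final addition) for 60 min at 4 °C and stained with 0.4% SRB in 1% acetic acid. Bound dye is solubilized in 10 mM Tris base and read at 515 nm. GI₅₀ is where [(Ti−Tz)/(C−Tz)]×100 = 50, with a time-zero plate as Tz.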

T47D [6] = experiment: Growth inhibition of human T47D cells assessed as cell growth at 10^-4 M incubated for 48 hrs by sulforhodamine B assay; conditions: read-out: Activity
[7] = Growth inhibition of human HOP92 cells assessed as cell growth at 10 uM incubated for 48 hrs by sulforhodamine B assay; conditions: HOP-92, 48 h, read-out: Activity
Malme-3M = experiment: Growth inhibition of human MALME-3M cells assessed as cell growth at 10^-6 M incubated for 48 hrs by sulforhodamine B assay; conditions: read-out: Activity
[8] = Growth inhibition of human SW620 cells assessed as cell growth at 10^-8 M incubated for 48 hrs by sulforhodamine B assay; conditions: SW-620, 48 h, read-out: Activity
NCI-H322M = experiment: Growth inhibition of human NCI-H322M cells assessed as cell growth at 10 uM incubated for 48 hrs by sulforhodamine B assay; conditions: read-out: Activity
[9] = Growth inhibition of human SF295 cells incubated for 48 hrs by sulforhodamine B assay; conditions: SF-295, 48 h
How it was run: (§1)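 Cells were plated at 5,000–40,000 per well according to doubling time and preincubated 24 h at 37 °C in 5% CO2; time-zero plates were then TCA-fixed. Five concentrations (10-fold or ½-log dilutions, DMSO stock) were incubated 48 h. Cells were TCA-fixed, stained with 0.4% SRB and read at 515 nm. GI50 was taken where [(Ti−Tz)/(C−Tz)]×100 = 50.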

M14 [10] = experiment: Growth inhibition of human M14 cells assessed as cell growth at 10 uM incubated for 48 hrs by sulforhodamine B assay; conditions: M14, 48 h, read-out: Activity
M14 [11] = experiment: Growth inhibition of human M14 cells assessed as cell growth at 10^-5 M incubated for 48 hrs by sulforhodamine B assay; conditions: M14, 48 h, read-out: Activity
SN12C = experiment: Growth inhibition of human SN12C cells assessed as cell growth at 10^-8 M incubated for 48 hrs by sulforhodamine B assay; conditions: read-out: Activity
HT-29 = experiment: Growth inhibition of human HT-29 cells assessed as cell growth at 10^-5 M incubated for 48 hrs by sulforhodamine B assay; conditions: HT-29, 48 h, read-out: Activity
T47D [12] = experiment: Growth inhibition of human T47D cells assessed as cell growth at 10^-8 M incubated for 48 hrs by sulforhodamine B assay; conditions: read-out: Activity
[13] = Growth inhibition of human SF268 cells assessed as cell growth at 10^-7 M incubated for 48 hrs by sulforhodamine B assay; conditions: SF-268, 48 h, read-out: Activity
[14] = Growth inhibition of human OVCAR8 cells incubated for 48 hrs by sulforhodamine B assay; conditions: OVCAR-8, 48 h; how it was run: as §1
[15] = Growth inhibition of human LOXIMVI cells assessed as cell growth at 10^-4 M incubated for 48 hrs by sulforhodamine B assay; conditions: LOX IMVI, read-out: Activity
SK-MEL-28 = experiment: Growth inhibition of human SK-MEL-28 cells assessed as cell growth at 10^-4 M incubated for 48 hrs by sulforhodamine B assay; conditions: SK-MEL-28, 48 h, read-out: Activity
NCI/ADR-RES = experiment: Growth inhibition of human NCI/ADR-RES cells assessed as cell growth at 10 uM incubated for 48 hrs by sulforhodamine B assay; conditions: read-out: Activity
[16] = Growth inhibition of human OVCAR5 cells assessed as cell growth at 10^-5 M incubated for 48 hrs by sulforhodamine B assay; conditions: OVCAR-5, 48 h, read-out: Activity
NCI-H460 = experiment: Growth inhibition of human NCI-H460 cells assessed as cell growth at 10^-8 M incubated for 48 hrs by sulforhodamine B assay; conditions: NCI-H460, 48 h, read-out: Activity
KM12 = experiment: Growth inhibition of human KM12 cells assessed as cell growth at 10^-7 M incubated for 48 hrs by sulforhodamine B assay; conditions: KM12, 48 h, read-out: Activity
MCF7 = experiment: Growth inhibition of human MCF7 cells assessed as cell growth at 10^-5 M incubated for 48 hrs by sulforhodamine B assay; conditions: MCF7, 48 h, read-out: Activity
[17] = Growth inhibition of human HOP62 cells assessed as cell growth at 10^-5 M incubated for 48 hrs by sulforhodamine B assay; conditions: HOP-62, 48 h, read-out: Activity
CCRF-CEM = experiment: Growth inhibition of human CCRF-CEM cells assessed as cell growth at 10 uM incubated for 48 hrs by sulforhodamine B assay; conditions: read-out: Activity
How it was run: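 One-dose screen at 10 µM final. Cells are plated at 5,000–40,000 per well according to doubling time and preincubated 24 h at 37 °C, 5% CO₂. Compound (DMSO stock diluted in medium with 50 µg/ml gentamicin) is then added for 48 h. Growth percent is read by sulforhodamine B staining, absorbance at 515 nm.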

[18] = read-out: LC50 (the source's name)
[19] = read-out: pLC50 (the source's name) (converted)

## c1ccc(-c2nc(Nc3ccc(-c4nc5ccccc5[nH]4)cc3)nc(N3CCOCC3)n2)cc1
A549 [1]
  growth at 100 µM: -64%
[2]
  growth at 100 µM: -49%
[3]
  growth at 100 µM: -90%
[4]
  growth at 0.1 µM: 99%
A549 [5]; read-out: GI50
  GI50: 1.95 µM
A549 [5]; [18]
  CC50: 8.25 µM
A549 [5]; read-out: TGI
  TGI: 4.01 µM
A549 [5]; read-out: pGI50 (converted)
  GI50: 1.95 µM
A549 [5]; [19]
  CC50: 8.32 µM
A549 [5]; read-out: pTGI (converted)
  TGI: 3.98 µM
T47D [6]
  growth at 100 µM: -56%
[7]
  growth at 10 µM: -66.2%
Malme-3M
  growth at 1 µM: 103%
[8]
  growth at 0.01 µM: 98%
NCI-H322M
  growth at 10 µM: -0.47%
[9]; read-out: GI50
  GI50: 1.25 µM
[9]; [18]
  CC50: 6.47 µM
[9]; read-out: TGI
  TGI: 2.84 µM
[9]; read-out: pGI50 (converted)
  GI50: 1.26 µM
[9]; [19]
  CC50: 6.46 µM
[9]; read-out: pTGI (converted)
  TGI: 2.82 µM
M14 [10]
  growth at 10 µM: -80.7%
M14 [11]
  growth at 10 µM: -80%
SN12C
  growth at 0.01 µM: 96%
HT-29
  growth at 10 µM: -70%
T47D [12]
  growth at 0.01 µM: 103%
[13]
  growth at 0.1 µM: 92%
[14]; read-out: GI50
  GI50: 1.72 µM
[14]; [18]
  CC50: 6.79 µM
[14]; read-out: TGI
  TGI: 3.41 µM
[14]; read-out: pGI50 (converted)
  GI50: 1.7 µM
[14]; [19]
  CC50: 6.76 µM
[14]; read-out: pTGI (converted)
  TGI: 3.39 µM
[15]
  growth at 100 µM: -45%
SK-MEL-28
  growth at 100 µM: -72%
NCI/ADR-RES
  growth at 10 µM: -60.8%
[16]
  growth at 10 µM: -73%
NCI-H460
  growth at 0.01 µM: 103%
KM12
  growth at 0.1 µM: 97%
MCF7
  growth at 10 µM: -57%
[17]
  growth at 10 µM: -74%
CCRF-CEM
  growth at 10 µM: -15.7%

## Fc1ccc(-c2nc(Nc3ccc(-c4nc5ccccc5[nH]4)cc3)nc(N3CCOCC3)n2)cc1
[2]
  growth at 100 µM: -13%
[3]
  growth at 100 µM: -84%
[4]
  growth at 0.1 µM: 83%
A549 [5]; read-out: GI50
  GI50: 3.24 µM
A549 [5]; [18]
  CC50: > 100 µM
A549 [5]; read-out: TGI
  TGI: > 100 µM
A549 [5]; read-out: pGI50 (converted)
  GI50: 3.24 µM
A549 [5]; [19]
  CC50: > 100 µM
A549 [5]; read-out: pTGI (converted)
  TGI: > 100 µM
T47D [6]
  growth at 100 µM: -44%
[7]
  growth at 10 µM: -6.57%
Malme-3M
  growth at 1 µM: 104%
[8]
  growth at 0.01 µM: 97%
NCI-H322M
  growth at 10 µM: 27%
[9]; read-out: GI50
  GI50: 1.59 µM
[9]; [18]
  CC50: > 100 µM
[9]; read-out: TGI
  TGI: 4.7 µM
[9]; read-out: pGI50 (converted)
  GI50: 1.58 µM
[9]; [19]
  CC50: > 100 µM
[9]; read-out: pTGI (converted)
  TGI: 4.68 µM
M14 [10]
  growth at 10 µM: -7.64%
M14 [11]
  growth at 10 µM: -62%
SN12C
  growth at 0.01 µM: 95%
HT-29
  growth at 10 µM: -35%
T47D [12]
  growth at 0.01 µM: 101%
[13]
  growth at 0.1 µM: 96%
[14]; read-out: GI50
  GI50: 3.26 µM
[14]; [18]
  CC50: > 100 µM
[14]; read-out: TGI
  TGI: 10.8 µM
[14]; read-out: pGI50 (converted)
  GI50: 3.24 µM
[14]; [19]
  CC50: > 100 µM
[14]; read-out: pTGI (converted)
  TGI: 10.7 µM
[15]
  growth at 100 µM: -49%
SK-MEL-28
  growth at 100 µM: -36%
NCI/ADR-RES
  growth at 10 µM: 34.2%
[16]
  growth at 10 µM: -5%
NCI-H460
  growth at 0.01 µM: 104%
KM12
  growth at 0.1 µM: 98%
MCF7
  growth at 10 µM: 1%
[17]
  growth at 10 µM: -34%
CCRF-CEM
  growth at 10 µM: -1.84%
